The test system of data set [1] is Escherichia coli. Nature of the data set: Antibacterial activity against Escherichia coli K-12 assessed as reduction in bacterial growth incubated for 16 hrs. Conditions: K-12, 16 h. In kind it is functional.
The nature of data set [2]: Cytotoxicity in human HS5 cells assessed as reduction in cell viability at 20 uM to 2 mM incubated up to […]rs relative to chloramphenicol. Format: cell-based.
Data set [3] concerns HEK293. Kind of data set: Cytotoxicity in human HEK293 cells assessed as reduction in cell viability at 20 uM […] relative to chloramphenicol. To be noted: hek293, 20 µM. Format: cell-based.
Data set [4] can be described thus: Drug metabolism in human serum assessed as formation of chloramphenicol at 200 uM at 37 degC after 2 hrs by LC-MS analysis relative to control.
Data set [5] can be described thus: Drug metabolism in human serum assessed as formation of chloramphenicol at 200 uM at 37 degC after 24 hrs by LC-MS analysis relative to control.
The nature of data set [6]: Cytotoxicity in human HS5 cells assessed as reduction in cell viability at 0.5 to 50 uM incubated […] relative to chloramphenicol. In kind it is cell-based. The gist of the method: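 HS-5 cells were exposed for 24 h to conjugates and chloramphenicol at 20, 200 or 2000 μM, or to comparator antibiotics at 0.5, 5 or 50 μM, and cell viability was then read.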
Data set [7] deals with HEK293. Nature of the data set: Cytotoxicity in human HEK293 cells assessed as reduction in cell viability at 0.5 uM […] relative to chloramphenicol. To be noted: hek293, 0.5 µM. Format: cell-based.
Data set [8] deals with Escherichia coli. Nature of the data set: Antibacterial activity against Escherichia coli K-12 assessed as reduction in bacterial growth incubated for 16 hrs in presence of porcine liver esterase. Format: functional. To be noted: K-12, 16 h.
The test system of data set [9] is Escherichia coli. Nature of the data set: Antibacterial activity against Escherichia coli K-12 assessed as reduction in bacterial growth incubated for 16 hrs in absence of porcine liver esterase. Format: functional. Conditions: K-12, 16 h.
Data set [10] in a line: Drug metabolism in Escherichia coli K-12 lysates assessed as esterase-mediated drug hydrolysis at 200 uM incubated up to 24 hrs by HPLC analysis. In kind it is ADME, subcellular, Lysate. Conditions: escherichia coli k-12, isolated protein.
Data set [11] is described as follows: Drug metabolism in human HepG2 cells lysates assessed as esterase-mediated drug hydrolysis at 200 uM incubated up to 24 hrs by HPLC analysis. Format: ADME, subcellular, Lysate. Conditions: hepg2, 24 h.
A short description of data set [12]: Drug metabolism in Escherichia coli K-12 lysates assessed as esterase-mediated drug hydrolysis by measuring apparent first-order rate constant at 200 uM incubated up to 24 hrs by HPLC analysis. Format: ADME, subcellular, Lysate. To be noted: escherichia coli k-12, isolated protein.
For data set [13], the system named is Escherichia coli. Kind of data set: Antibacterial activity against ydgR gene deficient Escherichia coli assessed as reduction in bacterial growth at 0.1 to 100 uM incubated for 16 hrs. In kind it is functional, organism-based.
Data set [14] deals with Escherichia coli. Kind of data set: Antibacterial activity against fepA gene deficient Escherichia coli assessed as reduction in bacterial growth at 0.1 to 100 uM incubated for 16 hrs. In kind it is functional, organism-based.
For data set [15], the system named is Escherichia coli. Nature of the data set: Antibacterial activity against ompF gene deficient Escherichia coli assessed as reduction in bacterial growth at 0.1 to 100 uM incubated for 16 hrs. Format: functional, organism-based.
The test system of data set [16] is Escherichia coli. Kind of data set: Antibacterial activity against acrA gene deficient Escherichia coli assessed as reduction in bacterial cell viability at 0.1 to 100 uM incubated for 16 hrs relative to control. In kind it is functional.
For data set [17], the system named is Escherichia coli. Kind of data set: Antibacterial activity against bioH gene deficient Escherichia coli assessed as reduction in bacterial growth at 0.1 to 100 uM incubated for 16 hrs. In kind it is functional, organism-based.
The test system of data set [18] is Escherichia coli. Nature of the data set: Antibacterial activity against yjfP gene deficient Escherichia coli assessed as reduction in bacterial growth at 0.1 to 100 uM incubated for 16 hrs. In kind it is functional, organism-based.
Data set [19] relates to Escherichia coli. Nature of the data set: Antibacterial activity against frsA gene deficient Escherichia coli assessed as reduction in bacterial growth at 0.1 to 100 uM incubated for 16 hrs. Format: functional, organism-based.
In data set [20] the test system is Escherichia coli. Nature of the data set: Antibacterial activity against ybfF gene deficient Escherichia coli assessed as reduction in bacterial growth at 0.1 to 100 uM incubated for 16 hrs. In kind it is functional, organism-based.
Data set [21] relates to Escherichia coli. Kind of data set: Antibacterial activity against yfbB gene deficient Escherichia coli assessed as reduction in bacterial growth at 0.1 to 100 uM incubated for 16 hrs. In kind it is functional, organism-based.
In data set [22] the test system is Escherichia coli. Kind of data set: Antibacterial activity against ypfH gene deficient Escherichia coli assessed as reduction in bacterial growth at 0.1 to 100 uM incubated for 16 hrs. In kind it is functional, organism-based.
For data set [23], the system named is Escherichia coli. Kind of data set: Antibacterial activity against yeiG gene deficient Escherichia coli assessed as reduction in bacterial growth at 0.1 to 100 uM incubated for 16 hrs. Format: functional, organism-based.
Data set [24] concerns Escherichia coli. Nature of the data set: Antibacterial activity against yqiA gene deficient Escherichia coli assessed as reduction in bacterial growth at 0.1 to 100 uM incubated for 16 hrs. In kind it is functional, organism-based.

Structures are written as SMILES. Values after ≈ are worked out from the molar mass of the structure shown. Active and inactive are the calls of the source. The calls are words filed in the database; no cut-off is given here.

Regarding `O=C(CCC(=O)OC[C@@H](NC(=O)C(Cl)Cl)[C@H](O)c1ccc([N+](=O)[O-])cc1)NCC(=O)NCC(=O)N[C@H](Cc1ccccc1)C(=O)O`, in the data set with Escherichia coli [1], the MIC was 20 µM. The Activity result in data set [2] is on record as “Non-Toxic”; in the data set with HEK293 [3], “Toxic”. In addition, the Drug metabolism result in [4] and in data set [5] was “Metabolite_Detected” in each case.
With `O=C(O)c1cn(C2CC2)c2cc(N3CCNCC3)c(F)cc2c1=O` [CIPROFLOXACIN], the figures for the Activity entry (in [6]; with HEK293 [7]) were “Non-Toxic” and “Toxic”, respectively.
On to `NCCCC[C@@H](NC(=O)[C@@H](CCCCN)NC(=O)CCC(=O)OC[C@@H](NC(=O)C(Cl)Cl)[C@H](O)c1ccc([N+](=O)[O-])cc1)C(=O)O`, for which the minimum inhibitory concentration (MIC) with Escherichia coli [1] was found to be 200 µM; in the data set with Escherichia coli [8], 100 µM; in the data set on Escherichia coli [9] it was 200 µM (≈ 136 µg/mL). Moreover, the Drug metabolism result in data set [10], in [11] and in data set [5] was “Metabolite_Detected” in each case. For the same molecule, in [12], the K came out at 0.317 h⁻¹. Further, the outcome in the data set on Escherichia coli [13], in the data set on Escherichia coli [14] and in the data set with Escherichia coli [15] was Active. For the same molecule, the Activity with Escherichia coli [16] was found to be 20%. Moreover, the outcome with Escherichia coli [17], in the data set with Escherichia coli [18], in the data set with Escherichia coli [19], in the data set with Escherichia coli [20], in the data set on Escherichia coli [21] and in the data set with Escherichia coli [22] was inactive. Moreover, the outcome in the data set with Escherichia coli [23] and with Escherichia coli [24] was inactive.
Take `CC[C@H]1OC(=O)[C@H](C)C(=O)[C@H](C)[C@@H](O[C@@H]2O[C@H](C)C[C@H](N(C)C)[C@H]2O)[C@](C)(OC)C[C@@H](C)C(=O)[C@H](C)[C@H]2N(CCCCn3cnc(-c4cccnc4)c3)C(=O)O[C@]12C` [TELITHROMYCIN]: the MIC in the data set on Escherichia coli [1] was 0.6 µg/mL. The Activity result in data set [6] is given as “Non-Toxic”; in the data set on HEK293 [7], “Toxic”.
For the molecule `O=C(CCC(=O)OC[C@@H](NC(=O)C(Cl)Cl)[C@H](O)c1ccc([N+](=O)[O-])cc1)NCC(=O)N[C@H](CO)C(=O)O`, the MIC in the data set on Escherichia coli [1] turned out to be 20 µM; with Escherichia coli [8] it was 20 µM; with Escherichia coli [9], 20 µM (≈ 11.3 µg/mL). The Drug metabolism result in data set [10], in [11], in data set [4] and in [5] was “Metabolite_Detected” throughout. Also, the K in data set [12] turned out to be 3.763 h⁻¹. Also, the outcome in the data set on Escherichia coli [13], in the data set with Escherichia coli [14] and with Escherichia coli [15] was Active. Further, the values for the Activity (with Escherichia coli [16]; in data set [2]; in the data set on HEK293 [3]) were 30%, “Non-Toxic” and “Toxic”, respectively. Further, the result in the data set on Escherichia coli [17], with Escherichia coli [18], in the data set on Escherichia coli [19], with Escherichia coli [20], in the data set with Escherichia coli [21] and with Escherichia coli [22] was inactive. For the same molecule, the outcome in the data set on Escherichia coli [23] and in the data set on Escherichia coli [24] was inactive.
As to `NCCCC[C@H](NC(=O)CNC(=O)CCC(=O)OC[C@@H](NC(=O)C(Cl)Cl)[C@H](O)c1ccc([N+](=O)[O-])cc1)C(=O)O`, the MIC in the data set on Escherichia coli [1] was 20 µM. Also, the figures for the Activity entry (in data set [2]; in the data set on HEK293 [3]) were “Non-Toxic” and “Toxic”, respectively. Also, the Drug metabolism entry in data set [4] and in data set [5] was “Metabolite_Detected” in each case.
Regarding `COc1cc(Cc2cnc(N)nc2N)cc(OC)c1OC` [TRIMETHOPRIM], the MIC in the data set with Escherichia coli [1] is 1 µg/mL. Further, the Activity result in [6] was “Non-Toxic”; in the data set on HEK293 [7], “Toxic”.
Turning to `O=C(O)CNC(=O)[C@@H](CO)NC(=O)CCC(=O)OC[C@@H](NC(=O)C(Cl)Cl)[C@H](O)c1ccc([N+](=O)[O-])cc1`, the MIC came to 40 µM with Escherichia coli [1], 40 µM in the data set with Escherichia coli [8] and 40 µM (≈ 22.7 µg/mL) in the data set on Escherichia coli [9]. Further, the Drug metabolism entry in data set [10], in [11] and in data set [5] was “Metabolite_Detected” each time. Also, the K in [12] was 1.267 h⁻¹. Also, the outcome in the data set with Escherichia coli [13], in the data set on Escherichia coli [14] and in the data set on Escherichia coli [15] was Active. In addition, in the data set with Escherichia coli [16], the Activity amounted to 40%. Besides, the result with Escherichia coli [17], in the data set on Escherichia coli [18], in the data set on Escherichia coli [19], in the data set on Escherichia coli [20], in the data set with Escherichia coli [21] and with Escherichia coli [22] was inactive. Further, the outcome with Escherichia coli [23] and with Escherichia coli [24] was inactive.

(Values after ChEMBL document CHEMBL4414638, “Structure-Activity Relationship of Peptide-Conjugated Chloramphenicol for Inhibiting Escherichia coli” (J Med Chem, 2019).)
